Rows were chosen to be rich in hits. Some 1.8% of all compounds tested hit in one or more screens of this group.
LMPTP inh: LMPTP phosphatase inhibitors, primary screen, biochemical, fluorescence intensity, uHTS; Low molecular weight phosphotyrosine protein phosphatase (Homo sapiens), P24666; recombinant LMPTP-A, OMFP fluorogenic substrate; inhibition, % at 20 µM; hit rate 0.22% among 360,000; AID 651560, 2012;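 active = compounds that cut the enzyme signal by at least half of the control window in the single-dose screen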
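Test system: LMPTP-A phosphatase enzyme; input: 0.625 nM LMPTP-A final; reagent: OMFP substrate, 400 µM final; compound dosing: 20 µM single dose, 3% DMSO; incubation: 50 min dark incubation at room temperature; measured by: endpoint fluorescence intensity from OMFP dephosphorylation; measure: % inhibition relative to no-enzyme and uninhibited control wells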
STEP block: STEP phosphatase inhibitors, primary screen, biochemical, fluorescence intensity, uHTS; Tyrosine-protein phosphatase non-receptor type 5 (Homo sapiens), P54829; inhibition, % at 20 µM; hit rate 0.25% among 360,000; recombinant STEP, OMFP fluorogenic substrate;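 active = inhibition at 20 µM, scaled per plate between control wells, above about 37%, limit read from the data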
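medium = Bis-Tris buffer pH 6.0, 2.5 mM DTT, 0.005% Tween 20 | test system = STEP (striatal-enriched tyrosine phosphatase) enzyme, cell-free | measure = normalized % inhibition | compound dosing = 20 µM, 1% DMSO | also added = 25 µM OMFP | schedule = reaction 20 min, ambient temperature | measured by = fluorescence read at 480 nm ex / 540 nm em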
DNMT1 inh: human DNMT1 methyltransferase inhibitors, primary screen, biochemical, molecular beacon, fluorescence, HinP1I cleavage, uHTS; DNA (cytosine-5)-methyltransferase 1 (Homo sapiens), P26358; inhibition (reported as % activation of signal), % at 10 µM; hit rate 0.83% among 360,000; in the data active = inhibition above about 50%
SUMO1-SIM PPI: modulators of SUMO1 protein-protein interactions, primary screen, biochemical, uHTS | Small ubiquitin-related modifier 1 (Homo sapiens), P63165 | SUMO1 binding to a labelled peptide, TR-FRET, 1 h | inhibition, % at 20 µM | hit rate 0.33% among 360,000; in the data active = inhibition above about 37%
Scp1 inh: Scp-1 phosphatase inhibitors, primary screen, biochemical, colorimetric, uHTS; Carboxy-terminal domain RNA polymerase II polypeptide A small phosphatase 1 (Homo …; Recombinant Scp1, phosphopeptide, malachite green phosphate absorbance; inhibition, % at 20 µM; hit rate 0.88% among 340,000; AID 493091, 2011;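 active = inhibition above about 50% at 20 µM, limit read from the data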
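Test system: SCP-1 phosphatase catalytic domain, residues 76-261; measured by: colorimetric phosphate reagent with accelerator and stabiliser, absorbance at 630 nm; timing: enzyme reaction 45 min at room temperature, colour 5 min, stabilisation 30 min; also added: Phosphorylated 17-residue peptide substrate; compound dosing: one concentration, 20 µM, with 1.0% DMSO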
HKDC1 inh: HKDC1 hexokinase inhibitors, primary screen, biochemical, fluorescence, uHTS; inhibition, % at 20 µM; hit rate 0.16% among 340,000; recombinant HKDC1, G6PDH/diaphorase resazurin coupled fluorescence;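 active = inhibition above about 35% when tested at 20 µM, limit read from the data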
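Material: recombinant HKDC1 hexokinase; Amount: HKDC1 at 5 µg/mL; Medium: Tris pH 8.0 buffer with MgCl2, Tween-20, BSA, BME; Schedule: 90 min reaction incubation at room temperature, dark; Technique: coupled resazurin fluorescence, excitation 525 nm, emission 613 nm.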
Scp-1 conf: Scp-1 phosphatase inhibitors, retest, confirmation, biochemical, colorimetric, single concentration; shares compounds with Scp1 inh; recombinant SCP-1 catalytic domain, phosphate release, malachite green absorbance; inhibition, % at 20 µM; hit rate 61% among 2,500
Scp-1 MG ctr: colorimetric readout interference by compounds, confirmation, artefact control for Scp-1 inhibitor project, biochemical, single concentration; shares compounds with Scp1 inh; Colorimetric interference counterscreen, malachite green absorbance 630 nm; apparent inhibition (interference), % at 20 µM; 2,500 tested, under 10 active; AID 540313, 2011;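 also: compounds added after enzyme reaction finished so only phosphate colour detection is probed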
Scp-1 Tm shift: Scp-1 binding by thermal shift, confirmation, orthogonal assay for Scp-1 inhibitor project, biophysical, differential scanning fluorimetry | shares compounds with Scp1 inh | thermal shift relative to vanadate control, % at 40 µM | Recombinant SCP1, Sypro Orange thermal shift Tm | AID 540329, 2011 | hit rate 25% among 1,500;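 active = substances whose mean melting-temperature shift, as a percentage of the reference inhibitor's shift, reaches about 5.3%, limit read from the data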
Numbers stand for hits; i = inactive; nt = not tested or not shown; ! = a repeat was not active.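 The calls were made as follows, unless noted: active = inhibition of at least 30% at 20 µM; inactive = the rest.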

SMILES	LMPTP inh	STEP block	DNMT1 inh	SUMO1-SIM PPI	Scp1 inh	HKDC1 inh	Scp-1 conf	Scp-1 MG ctr	others
C/C(N)=C(/C#N)C(=O)CN1C(=O)NC(Cc2c[nH]c3ccccc23)C1=O (stereo not drawn)	i	i	i	i	65.3	i	59.9	i	Scp-1 Tm shift=i
COc1ccc(C2=NN(C(=O)CSc3nc(=O)n4cccc(C)c4n3)C(c3ccc(C)cc3)C2)cc1 (stereo not drawn)	i	i	i	i	i	i	nt	nt
O=C(Cn1ncc(Cl)c(Cl)c1=O)NC1CCS(=O)(=O)C1 (stereo not drawn)	i	i	i	i	87.6	i	69.2	i	Scp-1 Tm shift=i
CCCOC(=O)c1ccc(OCC(O)CN2C(=O)NC(C)(C)C2=O)cc1 (stereo not drawn)	i	i	i	i	65	i	i	i
O=C(CC1Sc2ccccc2NC1=O)Nc1cccc(C(=O)O)c1 (stereo not drawn)	i	i	i	i	59.9	i	36.3	i	Scp-1 Tm shift=i
O=C(Nc1ccc(-c2nc3ccccc3o2)cc1)c1ccc(N2CCOCC2)c([N+](=O)[O-])c1	i	i	i	i	i	i	nt	nt
O=S(=O)(Nc1cc(Sc2cccc3cccnc23)c(O)c2ccccc12)c1ccc(F)cc1	nt	nt	nt	nt	i	i	nt	nt
CN(C(=O)COC(=O)c1ccc(Cl)c(S(=O)(=O)N2CCCCC2)c1)C1(C#N)CCCCC1	i	i	i	i	i	i	nt	nt
CC(C)CCC(C(=O)NC(C)c1ccccc1)C(=O)NC(C)c1ccccc1 (stereo not drawn)	52	i	i	i	92	i	57	i	Scp-1 Tm shift=i
Cc1ccc(C)c(NC(=O)CSc2ncnc3nc[nH]c23)c1	i	i	i	i	58.0	i	i	i
Cc1ccc(C(=O)NCCCNC(=O)COc2ccccc2Cl)cn1	i	i	i	i	58	i	i	i
O=C(O)Cc1ccc(S(=O)(=O)N2CCCC2)s1	i	i	67.0	i	93.3	i	57.6	i	Scp-1 Tm shift=i
COCCn1c(SCC(=O)NC2CCCC2)nnc1-c1ccco1	i	i	i	i	i	i	nt	nt
O=C(CCC1CC(=O)Nc2ccccc21)NCc1ccc(F)cc1 (stereo not drawn)	i	i	i	i	i	i	i	i
Cn1c(=O)c(=O)n(C)c2cc(S(=O)(=O)N3CCCC3C(=O)Nc3ccccc3F)ccc21 (stereo not drawn)	i	i	i	i	i	i	i	i
O=C1c2ccccc2C(=O)C1c1nccc2ccccc12	i	i	i	i	i	i	nt	nt
N#Cc1cc(-c2ccccc2)cn(Cc2c(Cl)cccc2Cl)c1=O	i	i	i	i	i	i	nt	nt
Cc1ccc(/C=C2\C(=N)N3N=C(CC(=O)N4CCCCC4)SC3=NC2=O)cc1	i	i	i	i	i	i	nt	nt
O=C1c2ccccc2C(=O)N1c1nc2nccc(-c3ccccc3)n2n1	i	i	i	i	101.3	i	i	i

Bioassay records deposited in PubChem BioAssay by Sanford-Burnham Center for Chemical Genomics.
